# According to ChEMBL document CHEMBL5385894, “The discovery of 12β-methyl-17-epi-18-nor-bile acids as potent and selective TGR5 agonists” (Eur J Med Chem, 2023):
# Active and inactive are the calls of the source. The rule behind the calls is not given here.
# Biological target: T1, Bile acid receptor (Homo sapiens) (UniProt Q96RI1)
# T1 sequence (whole entry): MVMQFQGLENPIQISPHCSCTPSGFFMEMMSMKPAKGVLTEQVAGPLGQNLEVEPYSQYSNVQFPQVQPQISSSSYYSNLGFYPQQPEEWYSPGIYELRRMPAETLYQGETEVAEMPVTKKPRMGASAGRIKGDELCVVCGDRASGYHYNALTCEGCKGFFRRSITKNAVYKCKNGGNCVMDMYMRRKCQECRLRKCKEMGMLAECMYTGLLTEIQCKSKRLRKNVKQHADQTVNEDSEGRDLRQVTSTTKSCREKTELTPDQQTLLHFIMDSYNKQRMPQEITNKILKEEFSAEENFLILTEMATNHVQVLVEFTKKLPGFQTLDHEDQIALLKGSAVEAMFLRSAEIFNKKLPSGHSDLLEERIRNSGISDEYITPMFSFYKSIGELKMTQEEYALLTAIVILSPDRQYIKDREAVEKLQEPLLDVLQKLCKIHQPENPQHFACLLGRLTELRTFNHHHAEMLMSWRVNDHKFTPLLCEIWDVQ
# Assay: Agonist activity at FXR (unknown origin) at 10 uM relative to control
# Details: not given
# In short: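 Nuclear hormone receptor (NHR) transactivation screen at FXR run by Eurofins DiscoverX; test agents at 10 µM.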
row,Activity [%],SMILES
1,31,CC[C@H]1[C@@H](O)[C@H]2[C@@H]3CC[C@@H]([C@H](C)CCC(=O)O)[C@H]3[C@H](C)C[C@@H]2[C@@]2(C)CC[C@@H](O)C[C@@H]12
2,23,CC[C@H]1[C@@H](O)[C@H]2[C@@H]3CC[C@@H]([C@H](C)CCCC(=O)O)[C@H]3[C@H](C)C[C@@H]2[C@@]2(C)CC[C@@H](O)C[C@@H]12

# Biological target: T2, G-protein coupled bile acid receptor 1 (Homo sapiens, UniProt Q8TDU6)
# T2 sequence (Q8TDU6 whole entry): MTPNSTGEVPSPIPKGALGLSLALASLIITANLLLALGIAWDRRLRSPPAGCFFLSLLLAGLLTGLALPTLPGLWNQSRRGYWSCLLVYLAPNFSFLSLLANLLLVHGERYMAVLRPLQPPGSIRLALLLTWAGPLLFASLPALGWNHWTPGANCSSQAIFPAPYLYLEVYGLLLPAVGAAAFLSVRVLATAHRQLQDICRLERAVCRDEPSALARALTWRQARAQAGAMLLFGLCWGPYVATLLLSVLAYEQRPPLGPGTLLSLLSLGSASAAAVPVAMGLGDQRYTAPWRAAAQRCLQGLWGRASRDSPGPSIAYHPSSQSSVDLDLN
# Assay: Agonist activity at human TGR5 expressed in HEK293 cells incubated for 30 mins by SEAP reporter gene based assay
# Format: functional, cell-based
# Details: not given
# In short: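 Human TGR5 reverse-transfected 293T/17 cells in serum-free stimulation medium with 1% DMSO received a concentration series in triplicate, 30 min at bench then 7 h at 37 °C, 5% CO2. SEAP luminescence was read after heat inactivation at 65 °C. Response is % of 10 µM LCA, fitted by four-parameter unconstrained nonlinear regression to give EC50. Mean ± SD of three independent experiments.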
row,EC50 [µM],SMILES
1,5.2,CC[C@H]1[C@@H](O)[C@H]2[C@@H]3CC[C@H]([C@H](C)CCC(=O)NCCS(=O)(=O)O)[C@H]3[C@H](C)C[C@@H]2[C@@]2(C)CC[C@@H](O)C[C@@H]12
2,0.27,CC[C@H]1[C@@H](O)[C@H]2[C@@H]3CC[C@@H]([C@H](C)CCCC(=O)NCCS(=O)(=O)O)[C@H]3[C@H](C)C[C@@H]2[C@@]2(C)CC[C@@H](O)C[C@@H]12
3,0.31,CC[C@H]1[C@@H](O)[C@H]2[C@@H]3CC[C@@H]([C@H](C)CCC(=O)NCCS(=O)(=O)O)[C@H]3[C@H](C)C[C@@H]2[C@@]2(C)CC[C@@H](O)C[C@@H]12

# Biological target: T3, G-protein coupled bile acid receptor 1 (Homo sapiens) (UniProt Q8TDU6)
# T3 sequence (whole entry): T2 sequence (Q8TDU6 whole entry)
# Assay: Agonist activity at human TGR5 expressed in HEK293 cells at 10 uM incubated for 30 mins by SEAP reporter gene based assay relative to control
# Format: functional, cell-based
# Details: not given
# In short: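 293T/17 cells reverse-transfected with human TGR5 on reporter strips (3.8 × 10^4 cells/well, 20 h), then moved to serum-free DMEM stimulation medium with 1% DMSO. Compound at 10 µM in triplicate, 30 min on the bench, then 7 h at 37 °C. Medium heated 65 °C 30 min, SEAP substrate added, luminescence read. Efficacy is basal-subtracted RLU as % of 10 µM LCA. Mean ± SD of ≥2 independent experiments.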
row,Activity,SMILES
1,inactive,C[C@H](CCCCC(=O)O)[C@H]1CC[C@@H]2[C@@H]1[C@H](C)C[C@H]1[C@H]2[C@H](O)C[C@@H]2C[C@H](O)CC[C@@]21C
2,33%,CC[C@H]1[C@@H](O)[C@H]2[C@@H]3CC[C@H]([C@H](C)CCC(=O)O)[C@H]3[C@H](C)C[C@@H]2[C@@]2(C)CC[C@@H](O)C[C@@H]12
3,4%,C[C@H](CC(=O)O)[C@@H]1CC[C@@H]2[C@@H]1[C@H](C)C[C@H]1[C@H]2[C@H](O)C[C@@H]2C[C@H](O)CC[C@@]21C
4,26%,C[C@H](CCCC(=O)O)[C@@H]1CC[C@@H]2[C@@H]1[C@H](C)C[C@H]1[C@H]2[C@H](O)C[C@@H]2C[C@H](O)CC[C@@]21C
5,7%,C[C@H](CC(=O)NCCS(=O)(=O)O)[C@@H]1CC[C@@H]2[C@@H]1[C@H](C)C[C@H]1[C@H]2[C@H](O)C[C@@H]2C[C@H](O)CC[C@@]21C
6,inactive,CC[C@H]1[C@@H](O)[C@H]2[C@@H]3CC[C@H]([C@H](C)CCCC(=O)NCCS(=O)(=O)O)[C@H]3[C@H](C)C[C@@H]2[C@@]2(C)CC[C@@H](O)C[C@@H]12
7,inactive,CC[C@H]1[C@@H](O)[C@H]2[C@@H]3CC[C@H]([C@H](C)CC(=O)NCCS(=O)(=O)O)[C@H]3[C@H](C)C[C@@H]2[C@@]2(C)CC[C@@H](O)C[C@@H]12
8,inactive,C[C@H](CCC(=O)O)[C@H]1CC[C@@H]2[C@@H]1[C@H](C)C[C@H]1[C@H]2[C@H](O)C[C@@H]2C[C@H](O)CC[C@@]21C
9,11%,CC[C@H]1[C@@H](O)[C@H]2[C@@H]3CC[C@H]([C@H](C)CC(=O)O)[C@H]3[C@H](C)C[C@@H]2[C@@]2(C)CC[C@@H](O)C[C@@H]12
10,10%,CC[C@H]1[C@@H](O)[C@H]2[C@@H]3CC[C@@H]([C@H](C)C(=O)O)[C@H]3[C@H](C)C[C@@H]2[C@@]2(C)CC[C@@H](O)C[C@@H]12
11,4%,C[C@@H]1C[C@H]2[C@H]([C@@H]3CC[C@@H]([C@H](C)C(=O)O)[C@H]31)[C@H](O)C[C@@H]1C[C@H](O)CC[C@@]12C
12,inactive,C[C@H](CCCC(=O)O)[C@H]1CC[C@@H]2[C@@H]1[C@H](C)C[C@H]1[C@H]2[C@H](O)C[C@@H]2C[C@H](O)CC[C@@]21C

# Same assay, conditions: filed as agonist
row,Activity [%],SMILES
1,99,CC[C@H]1[C@@H](O)[C@H]2[C@@H]3CC[C@H]([C@H](C)CCC(=O)NCCS(=O)(=O)O)[C@H]3[C@H](C)C[C@@H]2[C@@]2(C)CC[C@@H](O)C[C@@H]12
2,43,C[C@H](CCCCC(=O)O)[C@@H]1CC[C@@H]2[C@@H]1[C@H](C)C[C@H]1[C@H]2[C@H](O)C[C@@H]2C[C@H](O)CC[C@@]21C
3,62,CC[C@H]1[C@@H](O)[C@H]2[C@@H]3CC[C@@H]([C@H](C)CCC(=O)O)[C@H]3[C@H](C)C[C@@H]2[C@@]2(C)CC[C@@H](O)C[C@@H]12
4,99,CC[C@H]1[C@@H](O)[C@H]2[C@@H]3CC[C@@H]([C@H](C)CCCC(=O)NCCS(=O)(=O)O)[C@H]3[C@H](C)C[C@@H]2[C@@]2(C)CC[C@@H](O)C[C@@H]12
5,61,CC[C@H]1[C@@H](O)[C@H]2[C@@H]3CC[C@@H]([C@H](C)C(=O)NCCS(=O)(=O)O)[C@H]3[C@H](C)C[C@@H]2[C@@]2(C)CC[C@@H](O)C[C@@H]12
6,42,CC[C@H]1[C@@H](O)[C@H]2[C@@H]3CC[C@@H]([C@H](C)CC(=O)NCCS(=O)(=O)O)[C@H]3[C@H](C)C[C@@H]2[C@@]2(C)CC[C@@H](O)C[C@@H]12
7,61,C[C@H](CCC(=O)NCCS(=O)(=O)O)[C@@H]1CC[C@@H]2[C@@H]1[C@H](C)C[C@H]1[C@H]2[C@H](O)C[C@@H]2C[C@H](O)CC[C@@]21C
8,42,CC[C@H]1[C@@H](O)[C@H]2[C@@H]3CC[C@@H]([C@H](C)CC(=O)O)[C@H]3[C@H](C)C[C@@H]2[C@@]2(C)CC[C@@H](O)C[C@@H]12
9,56,C[C@@H]1C[C@H]2[C@H]([C@@H]3CC[C@@H]([C@H](C)C(=O)NCCS(=O)(=O)O)[C@H]31)[C@H](O)C[C@@H]1C[C@H](O)CC[C@@]12C
10,69,CC[C@H]1[C@@H](O)[C@H]2[C@@H]3CC[C@@H]([C@H](C)CCCC(=O)O)[C@H]3[C@H](C)C[C@@H]2[C@@]2(C)CC[C@@H](O)C[C@@H]12
11,54,CC[C@H]1[C@@H](O)[C@H]2[C@@H]3CC[C@H]([C@H](C)CCCC(=O)O)[C@H]3[C@H](C)C[C@@H]2[C@@]2(C)CC[C@@H](O)C[C@@H]12
12,62,C[C@H](CCCC(=O)NCCS(=O)(=O)O)[C@@H]1CC[C@@H]2[C@@H]1[C@H](C)C[C@H]1[C@H]2[C@H](O)C[C@@H]2C[C@H](O)CC[C@@]21C
13,99,CC[C@H]1[C@@H](O)[C@H]2[C@@H]3CC[C@@H]([C@H](C)CCC(=O)NCCS(=O)(=O)O)[C@H]3[C@H](C)C[C@@H]2[C@@]2(C)CC[C@@H](O)C[C@@H]12
